Source: ChEMBL document CHEMBL2384961, “Geranylated flavonoids displaying SARS-CoV papain-like protease inhibition from the fruits of Paulownia tomentosa” (Bioorg Med Chem, 2013)

Experiments:
[1] = Mixed-type of inhibition of SARS coronavirus papain-like protease (1541 to 1855 amino acids) expressed in Escherichia coli BL21 (DE3) using Z-RLRGG-AMC as substrate by Dixon plot analysis; set-up: species or system Severe acute respiratory syndrome-related coronavirus
[2] = (§1) Inhibition of SARS coronavirus papain-like protease (1541 to 1855 amino acids) expressed in Escherichia coli BL21 (DE3) using Z-RLRGG-AMC as substrate by fluorogenic assay; set-up: species or system Severe acute respiratory syndrome-related coronavirus
Procedure, shortened: (§2)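 Protease domain construct His-tagged, purified by nickel affinity, ion-exchange and gel filtration, tag removed by TEV. […] AMC release followed continuously at ex 360/em 460 nm. IC50 is the concentration giving 50% activity loss; three repeat experiments, standard deviation.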

[3] = test system: Severe acute respiratory syndrome-related coronavirus; assay: as §1; procedure, shortened: as §2

Compound	Ki [1] [µM]	IC50 [2] [µM]	inhibition [3]
CC(C)=CCC/C(C)=C/Cc1c(O)cc2c(c1O)C(=O)C[C@@H](c1ccc(O)c(O)c1)O2 [NYMPHAEOL A]	5.1	10.4	Dose-dependent effect
CC(C)(O)CCCC1(C)CCc2c(cc3c(c2O)C(=O)C[C@@H](c2ccc(O)c(O)c2)O3)O1 (some centres undefined)	4.8	6.2	Dose-dependent effect
COc1ccc([C@H]2Oc3cc(O)c(C/C=C(\C)CCC=C(C)C)c(O)c3C(=O)[C@@H]2O)cc1O	6.3	9.2	Dose-dependent effect
COc1cc([C@H]2Oc3cc(O)c(C/C=C(\C)CCC=C(C)C)c(O)c3C(=O)[C@@H]2O)ccc1O	6.6	9.5	Dose-dependent effect
COc1cc([C@@H]2CC(=O)c3c(cc(O)c(C/C=C(\C)CCC=C(C)C)c3O)O2)ccc1O	7.1	13.2	Dose-dependent effect
COc1cc([C@@H]2CC(=O)c3c(cc(O)c(C/C=C(\C)CCC=C(C)C)c3O)O2)cc(OC)c1O	8.4	13.9	Dose-dependent effect
COc1cc([C@H]2Oc3cc4c(c(O)c3C(=O)[C@@H]2O)CCC(C)(CCCC(C)(C)O)O4)ccc1O (some centres undefined)	3.7	5	Dose-dependent effect
COc1cc([C@@H]2CC(=O)c3c(cc4c(c3O)CCC(C)(CCCC(C)(C)O)O4)O2)cc(OC)c1O (some centres undefined)	13	12.5	Dose-dependent effect
COc1ccc([C@@H]2CC(=O)c3c(cc(O)c(C/C=C(\C)CCC=C(C)C)c3O)O2)cc1O	6.9	12.7	Dose-dependent effect
COc1ccc([C@@H]2CC(=O)c3c(cc4c(c3O)CCC(C)(CCCC(C)(C)O)O4)O2)cc1O (some centres undefined)			Dose-dependent effect
CC(C)=CCC/C(C)=C/Cc1c(O)cc2c(c1O)C(=O)C[C@@H](c1ccc(O)cc1)O2 [BONANNIONE A]	7.8	14.4	Dose-dependent effect
COc1cc([C@@H]2CC(=O)c3c(cc4c(c3O)CCC(C)(CCCC(C)(C)O)O4)O2)cc(O)c1OC (some centres undefined)	5	11.6	Dose-dependent effect
